Laboratory results as given in ChEMBL document CHEMBL1149396, “In silico design and synthesis of piperazine-1-pyrrolidine-2,5-dione scaffold-based novel malic enzyme inhibitors” (Bioorg Med Chem Lett, 2006).

target: T1, NADP-dependent malic enzyme (Homo sapiens, UniProt P48163); assay: Inhibitory activity against cytosolic malic enzyme
T1 sequence (P48163 whole entry): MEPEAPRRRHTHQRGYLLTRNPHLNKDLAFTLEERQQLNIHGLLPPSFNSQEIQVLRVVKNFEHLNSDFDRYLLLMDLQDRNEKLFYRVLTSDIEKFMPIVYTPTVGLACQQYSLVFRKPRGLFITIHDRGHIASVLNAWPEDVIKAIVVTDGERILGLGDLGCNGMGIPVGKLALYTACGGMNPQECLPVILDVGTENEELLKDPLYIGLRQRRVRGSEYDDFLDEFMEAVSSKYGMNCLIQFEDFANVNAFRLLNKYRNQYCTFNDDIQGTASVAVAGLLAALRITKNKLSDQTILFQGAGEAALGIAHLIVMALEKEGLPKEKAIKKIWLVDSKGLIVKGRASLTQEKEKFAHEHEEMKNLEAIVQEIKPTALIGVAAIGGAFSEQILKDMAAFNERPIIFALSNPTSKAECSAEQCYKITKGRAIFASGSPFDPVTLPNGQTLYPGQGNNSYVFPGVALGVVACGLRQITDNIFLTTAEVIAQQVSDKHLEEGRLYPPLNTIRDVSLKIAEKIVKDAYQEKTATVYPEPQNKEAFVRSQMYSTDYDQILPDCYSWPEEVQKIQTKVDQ
Method in brief: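 Coupled endpoint assay. Enzyme pre-incubated with compound 45 min at room temperature in 85 mM Tris pH 7.5 containing 2 mM malic acid and 5 mM MnCl2. Reaction started with 124 µM NADP, run 30 min at room temperature, stopped with 0.5 M EDTA. NADPH formed read via MTS/PMS reduction to formazan, absorbance at 492 nm.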

SMILES | IC50
O=C1CC(N2CCN(c3cccc(O)c3)CC2)C(=O)N1Cc1ccccc1 (stereo not given) | 10 µM
O=C1CC(N2CCN(c3ccc(O)cc3)CC2)C(=O)N1Cc1ccccc1 (stereo not given) | 0.45 µM
COc1ccc(N2CCN(C3CC(=O)N(c4ccccc4)C3=O)CC2)cc1 (stereo not given) | > 20 µM
COc1ccc(N2CCN(C3CC(=O)N(Cc4ccccc4)C3=O)CC2)cc1 (stereo not given) | > 20 µM
Cc1ccc(N2C(=O)CC(N3CCN(c4ccc(O)cc4)CC3)C2=O)cc1Cl (stereo not given) | 0.56 µM
O=C1CC(N2CCN(c3cccc(C(F)(F)F)c3)CC2)C(=O)N1c1ccccc1 (stereo not given) | 3.15 µM
O=C1CC(N2CCN(c3ccccc3O)CC2)C(=O)N1Cc1ccccc1 (stereo not given) | > 20 µM
O=C1CC(N2CCN(c3ccc(F)cc3)CC2)C(=O)N1c1ccccc1 (stereo not given) | 10 µM
COc1ccc(N2CCN(C3CC(=O)N(c4cccc(Cl)c4Cl)C3=O)CC2)cc1 (stereo not given) | > 20 µM
O=C1CC(N2CCN(c3ccc(O)cc3)CC2)C(=O)N1c1ccccc1 (stereo not given) | 0.15 µM
